# Screens (PubChem BioAssay)
# Sampled rows, rich in hits. Any-hit rate of the full collection: about 3.1%.
# KCNK9 block – KCNK9 potassium channel inhibitors, primary screen, HEK293 cells, thallium flux. Potassium channel subfamily K member 9 (Homo sapiens), Q9NPC2. FluxOR thallium flux fluorescence; stronger effect = lower value. B-score at 10 µM. actives 1.2% (n = 310,000);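 active means ratio B-score over 3 SD below the library mean, with starting fluorescence within 5 SD of its mean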;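 further: negative B-score means less thallium flux so channel inhibition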
# KCNQ1 act – potentiators or activators of KCNQ1 channel, primary screen, cell-based, thallium flux, high-throughput. Potassium voltage-gated channel subfamily KQT member 1 (Homo sapiens), P51787. CHO-K1 KCNQ1, thallium flux FluxOR fluorescence; stronger effect = higher value. B-score at 10 µM. actives 0.35% (n = 310,000). AID 2648, 2010;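 active means fluorescence ratio B-score, a plate-corrected score, at least three library SD, with initial intensity B-score within 5 SD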
# Target sequence (P51787 whole entry, looked up): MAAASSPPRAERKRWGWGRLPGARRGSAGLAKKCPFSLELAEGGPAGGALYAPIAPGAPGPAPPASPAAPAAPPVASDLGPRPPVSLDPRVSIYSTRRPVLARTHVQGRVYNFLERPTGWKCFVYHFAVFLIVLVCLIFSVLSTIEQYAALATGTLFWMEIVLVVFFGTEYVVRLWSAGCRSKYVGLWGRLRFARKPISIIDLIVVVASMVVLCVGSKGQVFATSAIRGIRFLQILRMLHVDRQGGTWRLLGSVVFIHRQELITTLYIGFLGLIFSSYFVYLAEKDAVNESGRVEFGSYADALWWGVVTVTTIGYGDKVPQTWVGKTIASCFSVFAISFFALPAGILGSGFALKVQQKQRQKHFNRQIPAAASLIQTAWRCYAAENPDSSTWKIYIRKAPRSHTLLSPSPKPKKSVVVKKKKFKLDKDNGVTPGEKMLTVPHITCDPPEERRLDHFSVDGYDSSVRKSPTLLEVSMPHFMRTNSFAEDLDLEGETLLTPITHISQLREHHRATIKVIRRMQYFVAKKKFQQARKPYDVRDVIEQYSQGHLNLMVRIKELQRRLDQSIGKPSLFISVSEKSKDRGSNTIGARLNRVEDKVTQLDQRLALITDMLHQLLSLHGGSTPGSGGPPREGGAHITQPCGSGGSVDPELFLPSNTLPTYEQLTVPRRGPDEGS
#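 Doses: Single concentration per compound, DMSO matched to controls | Test system: KCNQ1-transfected CHO-K1 cells | Timing: 90 min dye loading and 20 min compound exposure, both at room temperature | Measured by: Kinetic FluxOR thallium fluorescence, 10-s 1-Hz baseline, 110-s post-stimulus read | Medium: Assay buffer with matched DMSO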
# KCNQ1 block – inhibitors of human KCNQ1 channel, primary screen, cell-based, thallium flux, high-throughput | Potassium voltage-gated channel subfamily KQT member 1 (Homo sapiens), P51787 | CHO-K1 KCNQ1, FluxOR thallium flux fluorescence; stronger effect = higher value | B-score at 10 µM | actives 1.3% (n = 310,000);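 active means compounds whose thallium flux B-score, printed positive for inhibition, exceeds three library SD while starting fluorescence stays within three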;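 further: channel opened by potassium depolarization with thallium stimulus after 20 min compound exposure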
# KCNK3 inh – human KCNK3 channel inhibitors, primary screen, CHO cells, FluxOR thallium flux, B-score; B-score at 10 µM; FluxOR fluorescence; stronger effect = lower value; actives 0.84% (n = 340,000);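 active means B-score under library mean minus 4 SD, starting fluorescence ratio at most library mean plus 5 SD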;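 further: more negative B-score means stronger inhibition of thallium flux through KCNK3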
# hERG rescue – hERG rescue from dofetilide block, primary screen, cell-based, CHO-hERG, FluxOR thallium flux, dofetilide IC70 | actives 0.51% (n = 310,000) | dofetilide IC70 present | AID 1511, 2009 | activation (rescue from dofetilide block), less the hit threshold, % at 10 µM | Voltage-gated inwardly rectifying potassium channel KCNH2 (Homo sapiens), Q12809;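 active means activation above the mean of controls blocked by dofetilide plus 5 SD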;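 further: thallium influx through hERG after potassium depolarization seen as dye fluorescence rise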
# KCNK9 inh conf – KCNK9 potassium channel inhibitors, confirmation, HEK293 cells, thallium flux, duplicate; shares compounds with KCNK9 block; actives 43% (n = 4,900); FluxOR thallium flux fluorescence; AID 492992, 2010; inhibition, % at 10 µM;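 active means thallium signal inhibited by more than 5 SD of the compound-free buffer control wells, on both duplicate plates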;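 further: 0% = assay buffer control wells without compound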
# Kir2-1 spec – mouse Kir2.1 channel inhibition, confirmation, selectivity assay for KCNK9 modulator project, cell-based, HEK293, thallium flux; shares compounds with KCNK9 block; Kir2.1 cells, FluxOR thallium flux fluorescence; inhibition, % at 10 µM; actives 4% (n = 4,900);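 active means thallium signal drop more than 5 SD beyond the mean of the no-compound control wells, seen in both duplicate plates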;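 further: signal is fluorescence rise after thallium addition divided by baseline fluorescence; plate controls were assay buffer only for no effect and full block by chlorpromazine control for full effect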
# KCNK9 uninduced – thallium flux in non-induced HEK293 cells, confirmation, counter-screen for KCNK9 inhibitor project, cell-based, second counter screen, non-induced KCNK9-HEK293 | shares compounds with KCNK9 block | FluxOR thallium flux | inhibition, % at 10 µM | actives 40% (n = 4,900);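 active means thallium signal drop beyond 5 SD of the untreated control mean, on both duplicate plates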;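 further: plate controls were buffer only IC0 wells for no effect and SID17386958 at its maximal inhibitory level for full effect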
# KCNK3 inh conf – retest of human KCNK3 channel inhibitors, confirmation, CHO cells, FluxOR thallium flux, triplicate. shares compounds with KCNK3 inh. actives 99% (n = 2,400). ratio percent of control, % at 10 µM. AID 651638, 2012. FluxOR fluorescence; 0% buffer, 100% carvedilol maximal block;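 active means ratio percent of control, averaged over triplicates, above buffer control mean plus 5 SD, cut at about 64% in these data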;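 further: ratio is the fluorescence rise from min to max over baseline after thallium stimulus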
# KCNK3 uninduced – thallium flux inhibition in non-induced cells, primary screen, counter-screen for KCNK3 inhibitor project, cell-based, non-induced KCNK3 line, FluxOR thallium, triplicate; thallium flux ratio (lower = more inhibition) at 10 µM; actives 40% (n = 2,400); shares compounds with KCNK3 inh; non-induced KCNK3 parental cells; stronger effect = lower value;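 active means thallium flux ratio, averaged over three wells, more than 5 SD below the buffer control mean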;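 further: host cells are CHO cells without KCNK3 induction; ratio is peak minus trough fluorescence over baseline then normalized to buffer controls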
# Starred values were filed as active, the others as inactive; i = inactive; nt = no result shown.
SMILES,KCNK9 block,KCNQ1 act,KCNQ1 block,KCNK3 inh,hERG rescue,KCNK9 inh conf,Kir2-1 spec,KCNK9 uninduced,KCNK3 inh conf,KCNK3 uninduced
CCOc1cc(S(=O)(=O)N(Cc2ccccc2)Cc2ccccc2)c(OCC)cc1-n1cnnn1,i,i,i,i,-9.9,nt,nt,nt,nt,nt
COc1cccc(NC(=S)N(CCc2c(C)[nH]c3ccc(C)cc23)Cc2cccs2)c1,-13.9*,i,i,-10.9*,-3.3,42.0%*,i,43.0%*,90.3*,0.143*
CCOC(=O)N1CCN(c2nc(-c3cccs3)nc3ccccc23)CC1,-8.87*,i,i,-10.1*,-5.6,i,i,i,104.3*,0.152*
Cc1cccc(N2CCN(C(=O)c3ccc4c(c3)c(C)c(C)n4C)CC2C)c1 (stereo not drawn),i,i,i,i,-11.4,i,i,i,nt,nt
CCCn1c(SCC#N)nc2c(c1=O)C1(CCCC1)Cc1ccccc1-2,-9.92*,i,i,-10.1*,-3.8,51.5%*,i,29.0%*,95.3*,i
CCOc1ccc(NS(=O)(=O)c2ccc3c(c2)CCN3C(C)=O)cc1,i,i,i,i,-5.8,nt,nt,nt,nt,nt
CCCCCOc1ccc(Br)cc1/C(C)=N/NC1=NCCN1,-11*,i,i,-11*,-22.3,41.0%*,65.5%*,i,105.0*,0.133*
C(=N\N1CCN(Cc2cccc3ccccc23)CC1)/c1ccco1,i,i,i,i,-12.2,i,i,i,nt,nt
Cc1ccsc1CN(C)CC(=O)Nc1ccc([N+](=O)[O-])cc1Cl,-20.6*,i,i,-9.55*,-10.5,64.5%*,i,48.5%*,135.0*,0.126*
COc1ccc(O)c(/C=N/Nc2nc(C)cc(-c3ccccc3)n2)c1,-15.4*,i,i,-9.96*,-13.3,51.0%*,i,23.0%*,119.7*,0.135*
CCC(C)Nc1nc(N)c([N+](=O)[O-])c(Nc2cc(OC)ccc2OC)n1 (stereo not drawn),-9.75*,i,i,i,-13.9,39.5%*,i,i,136.0*,0.135*
C#Cc1ccc([C@H]2C=C(C(=O)N3CCN(Cc4ccccc4)CC3)O[C@@H](OCc3ccc(CO)cc3)C2)cc1,i,i,i,i,-8.9,i,i,i,nt,nt
COc1ccc(C(=O)Nc2ccc(C)cn2)cc1S(=O)(=O)N1CCCc2ccccc21,i,i,i,i,-15.9,nt,nt,nt,nt,nt
O=C(COC(=O)C1CC1)NC(=O)NCc1ccccc1,i,i,i,i,-7.1,nt,nt,nt,nt,nt
COc1cccc(COC(=O)C2CCN(S(=O)(=O)c3ccc(C)cc3C)CC2)c1OC,i,i,i,i,-11.9,i,i,i,nt,nt
